# Screening data from PubChem BioAssay.
# The full list was thinned out, with hits kept by preference.
# TLR9-MyD88 inh = inhibitors of TLR9-MyD88 association in cells, primary screen, cell-based, CHO, BLA complementation, fluorescence. inhibition, % at 4.98 µM. CCF4 FRET ratio. Toll-like receptor 9 (Homo sapiens) + Myeloid differentiation primary response protein …. hit rate 0.21% among 340,000;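 active means inhibition above the mean over all tested compounds plus 3 SD, cut at about 21% in these data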;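 further: 0% = DMSO only wells and 100% = clavulanate BLA inhibitor control wells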
# CHOP inh = inhibitors of CHOP promoter induction, primary screen, cell-based, unfolded protein response, luciferase reporter; CHO-K1 CHOP-promoter luciferase, tunicamycin-induced, 15-18 h; hit rate 3.8% among 220,000; inhibition, % at 10 µM;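 active means compounds that reduced the stress-induced luciferase reporter signal by more than about 70% of percent inhibition, limit read from the data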;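 further: 0% = tunicamycin plus vehicle and 100% = wells without tunicamycin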
# TLR4-MyD88 BLA = inhibitors of TLR4-MyD88 association in cells, primary screen, cell-based, HeLa CL3-4, BLA complementation, FRET ratio; Toll-like receptor 4 (Homo sapiens) + Myeloid differentiation primary response protein …; HeLa CL3-4 TLR4/MyD88 BLA complementation; inhibition, % at 8.4 µM; hit rate 0.18% among 200,000; in the data active means inhibition above about 25%;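 further: 0% = vehicle and 100% = reference inhibitor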
# XBP1 UPR activ = activators of adaptive XBP1 UPR arm, primary screen, cell-based, CHO-XBP1 luciferase reporter, luminescence, uHTS; IRE1-XBP1 UPR activation; percent of tunicamycin response, DMSO as zero; activation, % at 20 µM; hit rate 0.33% among 330,000; AID 463104, 2010;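 active means versus positive control, 20 µM dose yields 30% or more activation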;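 further: 100% = tunicamycin at 10 µg/mL and 0% = DMSO only wells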
#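 Assay system: IRE1-XBP1 luciferase reporter CHO line. Input: 1000 cells/well. Buffer or medium: F12 with 10% serum. Doses: 20 µM, 1% DMSO. Times: overnight seeding at 37 °C, 6 h compound treatment at 37 °C. Technique: Steady-Glo luciferase glow luminescence, 10 min after reagent addition.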
# UPR CHOP act = activators of apoptotic CHOP UPR arm, primary screen, cell-based, CHO-CHOP luciferase reporter, luminescence, uHTS. AID 449763, 2010. activation, % at 10 µM. hit rate 0.34% among 330,000. UPR activation; percent of tunicamycin response over DMSO baseline;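 active means at 10 µM dose, activation of 40% or more, normalized to positive control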;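 further: 100% = tunicamycin at 10 µg/mL and 0% = DMSO alone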
#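 Assay system: CHO cells with stable CHOP pathway luciferase reporter; Buffer or medium: F12 plus 10% serum; Times: 16-18 h cell attachment, then 6 h compound exposure, 37 °C; Signal: luciferase luminescence; Read-out basis: percent activation relative to tunicamycin control; Control set: tunicamycin high control, DMSO low control.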
# NOD2-RIPK2 inh = NOD2-RIPK2 binding disruptors in cells, primary screen, fluorescence, CHO cells, BLA complementation; Receptor-interacting serine/threonine-protein kinase 2 (Homo sapiens), O43353; CCF4 ratio; inhibition, % at 4.98 µM; hit rate 0.38% among 360,000; AID 624267, 2012; in the data active means inhibition above about 21%;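 further: 0% = vehicle only and 100% = reference blocker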
# Target sequence (O43353 whole entry, looked up): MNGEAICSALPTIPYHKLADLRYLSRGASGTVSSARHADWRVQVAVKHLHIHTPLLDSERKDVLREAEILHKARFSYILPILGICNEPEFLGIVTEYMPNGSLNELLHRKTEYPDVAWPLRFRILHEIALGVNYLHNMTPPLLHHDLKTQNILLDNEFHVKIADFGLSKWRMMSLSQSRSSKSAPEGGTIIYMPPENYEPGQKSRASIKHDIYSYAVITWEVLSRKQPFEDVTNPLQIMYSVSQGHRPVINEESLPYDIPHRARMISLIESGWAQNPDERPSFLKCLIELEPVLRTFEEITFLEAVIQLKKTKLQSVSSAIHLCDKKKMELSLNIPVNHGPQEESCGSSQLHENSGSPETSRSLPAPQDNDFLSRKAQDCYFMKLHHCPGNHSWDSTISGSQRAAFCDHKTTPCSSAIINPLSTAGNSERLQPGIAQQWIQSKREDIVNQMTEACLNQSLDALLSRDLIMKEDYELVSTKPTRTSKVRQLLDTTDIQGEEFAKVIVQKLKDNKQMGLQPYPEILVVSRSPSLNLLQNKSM
# Numbers without * were called inactive; nt = not tested or not shown.
SMILES,TLR9-MyD88 inh,CHOP inh,TLR4-MyD88 BLA,XBP1 UPR activ,UPR CHOP act,NOD2-RIPK2 inh
CC(=O)N1N=C(c2ccc(C)cc2)OC1c1ccc(Br)cc1 (stereo not given),11,93*,-5,0,4,-6
Cc1cc2nc(-c3ccccc3)c(CC(C)(C)C)n2c(C)c1Br,nt,nt,nt,nt,nt,-2
CCOC(=O)C1=C(C)n2c(s/c(=C3\C(=O)Nc4ccccc43)c2=O)=NC1c1ccc(OC)cc1 (stereo not given),3,78*,-4,16,4,6
N#CC1=C2CCCCC2(O)NC1=O (stereo not given),-7,nt,nt,nt,nt,-11
CCc1cc2c(=O)[nH]c(N3CCCC3)nc2s1,-6,-7,-13,3,8,-11
CC(C)C[C@H]1CN([C@@H](CC(C)C)CN2CCCC2CN2C(=S)NC[C@@H]2Cc2ccccc2)C(=S)N1CCc1ccccc1 (stereo not given in full),nt,nt,nt,nt,nt,5
Cc1cc(C)c(OCC(=O)Nc2ccccc2N2CCOCC2)c(C)c1,-10,79*,-2,2,0,-8
CCCC(=O)N1CCC1(C)C(=O)Nc1cc(C)ccc1C (stereo not given),nt,nt,nt,nt,nt,0
C=CS(=O)(=O)c1sc(Cl)c(N2CCOCC2)c1[N+](=O)[O-],-4,104*,8,nt,nt,-1
CN(CC(=O)Nc1ccc(Cl)c(C(F)(F)F)c1)S(=O)(=O)c1cnc[nH]1,0,nt,nt,nt,nt,-6
Cc1ccc(/C=C/C(=O)c2ccccc(=O)c2O)c(C)c1,9,77*,-12,2,5,-9
CC(C)Cn1cc(-c2cccc3nccn23)cn1,nt,nt,nt,nt,nt,7
S=C(NCCC(c1ccccc1)c1ccccc1)Nc1ccc(Cl)cc1,1,78*,3,-1,1,-10
O=C(CSc1nnc(Cc2csc(Nc3cccc(Cl)c3)n2)o1)N1CCc2ccccc21,-5,89*,-8,-1,-2,-5
Nc1nonc1-n1nnc(C(=O)N/N=C/c2ccc(Br)cc2)c1CSC1=NCCS1,-4,-13,-3,-1,3,-11
Cc1cc(-n2c(C)cc(C(=O)CSc3ncnc4ccccc34)c2C)no1,7,70*,0,1,0,-3
O=C(Nc1cccc2c1CCCC2)c1cc(C2CCCCN2C(=O)c2cccs2)on1 (stereo not given),nt,nt,nt,nt,nt,-9
CCC(=O)Nc1cc2nn(-c3ccccc3)nc2cc1Cl,-3,79*,8,-1,-2,-2
O=C(Nc1cccc2cccnc12)c1ccc(Br)o1,-2,77*,-14,1,1,-3
Cc1onc(-c2ccccc2)c1C(=O)NC(=S)NNC(=O)c1ccccc1O,11,77*,13,0,0,-4
CCc1nc(N2CCCCC2)c2oc3ccccc3c2n1,-9,89*,10,-1,0,-2
C[C@H]1CN([C@@H](C)CO)S(=O)(=O)c2ccc(-c3ccncc3)cc2O[C@H]1CN(C)C(=O)c1cccc(F)c1,-1,nt,nt,nt,nt,-9
CCCOc1cccc(-c2cc(C(=O)N/N=C/c3cccnc3)c3ccccc3n2)c1,12,nt,nt,-1,3,-1
CC(=O)N(c1ccccc1C)C1CCCC1,-11,21,1,1,4,-3
CC(C)COc1ccc(-c2nnc(-c3ccco3)o2)cc1,11,78*,4,-2,-1,-3
SMILES,TLR9-MyD88 inh,CHOP inh,TLR4-MyD88 BLA,XBP1 UPR activ,UPR CHOP act,NOD2-RIPK2 inh
C[C@H]1CN([C@@H](C)CO)C(=O)CCCn2nncc2CO[C@H]1CN(C)S(=O)(=O)c1ccc(C#N)cc1,-18,nt,nt,nt,nt,8
CCCCCCCCCCCCCCCCOCC(COCC(F)(F)F)OP(=O)(O)OCO (stereo not given),nt,-5,nt,nt,nt,nt
CC(=O)c1c(C)oc2ccc(NS(=O)(=O)c3ccc(C)cc3)cc12,-2,nt,nt,2,0,-14
COc1ccc(-c2nc3c(Cl)cc(C(F)(F)F)cn3c2Cc2cccc(F)c2)cc1OC,nt,nt,nt,nt,nt,-12
CC(=O)Nc1ccc(NC(=O)c2ccc(NS(=O)(=O)c3cc(C(C)(C)C)cc(C)c3C)cc2)cc1,-11,76*,-8,-2,1,4
O=C(c1ccco1)N1CCN(C2CN(Cc3ccc(F)cc3)S(=O)(=O)C2)CC1 (stereo not given),nt,nt,nt,nt,nt,-14
OCC(O)C(O)C(O)c1cnn(-c2ccccc2)n1 (stereo not given),-52,nt,nt,nt,nt,-11
C=CCNC(=O)c1cnc(-c2ccccc2)nc1-c1ccccc1,-3,nt,nt,1,-1,-6
CC1(C(=O)Nc2cccc(Oc3ccccc3)c2)CCN1C1Cc2ccccc2C1 (stereo not given),nt,nt,nt,nt,nt,8
O=C(C=Cc1cccc(O)c1)c1ccccc1O,-4,nt,nt,nt,nt,3
CC(C)NC(=O)Nc1ccc2c(c1)C(=O)N([C@H](C)CO)C[C@H](C)[C@@H](CN(C)Cc1ccc(C(F)(F)F)cc1)OCCCC[C@H](C)O2,-1,nt,nt,nt,nt,-9
CCc1ccc(N2CC(C(=O)NCc3ccc4c(c3)OCO4)CC2=O)cc1 (stereo not given),1,8,1,0,-2,-9
COc1ccc(C(=O)N/N=C/c2ccccn2)cc1OC,-1,23,-3,2,2,-2
CC1CCN(S(=O)(=O)c2cccc(C(=O)NCc3cccs3)c2)CC1,-4,73*,3,1,-3,-2
O=C(Nc1ccc(-n2ccc(C(F)(F)F)n2)cc1)Nc1cccc(Cl)c1,0,59,nt,9,16,-6
O=C(O)c1cccc2c1C(=O)c1ccc(-c3ccc(OC(F)(F)F)cc3)cc1S2(=O)=O,3,nt,nt,-1,1,-4
Cn1c(=O)cc(OCCCC(=O)NCCC2=CCCCC2)c2ccccc21,-20,10,3,2,-1,-3
Clc1ccc(C=NN2CCCCCC2)cc1Cl,-20,nt,nt,nt,nt,10
CCc1ccc2c(c1)NC(=O)C2(C)Cc1ccccc1 (stereo not given),nt,nt,nt,nt,nt,-7
CCCN(CCC)S(=O)(=O)c1ccc(C(=O)Nc2nnc(-c3cc(OC)cc(OC)c3)o2)cc1,14,85*,-16,5,11,-11
Cc1cn([C@H]2C[C@H](O)[C@@H](CNC(=O)[C@H](N)C3CC3)O2)c(=O)[nH]c1=O,1,nt,nt,nt,nt,-7
CCOC(=O)N1CCN(S(=O)(=O)c2cc(OCC(=O)NC3CCCCC3)c(C)cc2Cl)CC1,1,75*,-1,2,2,5
S=c1[nH]nc(CSc2nc3ccccc3s2)n1C1CCCCC1,-8,87*,-14,-2,2,3
c1ccc(CC2CCN(Cc3nc(-c4ccccc4)no3)CC2)cc1,-6,92*,-4,-3,0,1
